Assay [1] addresses T1, Zinc finger MYND domain-containing protein 11 (Homo sapiens) (UniProt Q15326).
T1 sequence (whole entry): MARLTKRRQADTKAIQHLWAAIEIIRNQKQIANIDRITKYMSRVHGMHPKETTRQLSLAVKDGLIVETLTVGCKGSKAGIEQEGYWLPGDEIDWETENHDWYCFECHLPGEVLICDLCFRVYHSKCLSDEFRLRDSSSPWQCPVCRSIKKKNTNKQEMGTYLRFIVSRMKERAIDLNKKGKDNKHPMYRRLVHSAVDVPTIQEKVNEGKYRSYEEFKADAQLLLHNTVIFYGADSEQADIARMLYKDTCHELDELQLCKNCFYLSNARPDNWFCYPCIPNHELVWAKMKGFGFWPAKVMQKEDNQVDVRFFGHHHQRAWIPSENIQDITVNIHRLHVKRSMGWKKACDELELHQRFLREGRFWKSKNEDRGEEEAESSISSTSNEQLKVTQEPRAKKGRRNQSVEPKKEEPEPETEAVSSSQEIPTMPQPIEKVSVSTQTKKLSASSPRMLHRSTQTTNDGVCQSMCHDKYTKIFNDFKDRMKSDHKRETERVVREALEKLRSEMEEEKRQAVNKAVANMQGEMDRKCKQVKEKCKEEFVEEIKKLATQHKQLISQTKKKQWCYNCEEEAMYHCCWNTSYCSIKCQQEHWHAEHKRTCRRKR
The experiment in a line: Binding affinity to ZMYND11 PWWP1 domain (unknown origin) assessed as aggregation temperature at 400 uM by heating at 25 to 85 degC by differential static light scattering method.

The target in assay [2] is T2, Histone-lysine N-methyltransferase NSD2 (Homo sapiens, UniProt O96028).
T2 sequence (O96028 whole entry): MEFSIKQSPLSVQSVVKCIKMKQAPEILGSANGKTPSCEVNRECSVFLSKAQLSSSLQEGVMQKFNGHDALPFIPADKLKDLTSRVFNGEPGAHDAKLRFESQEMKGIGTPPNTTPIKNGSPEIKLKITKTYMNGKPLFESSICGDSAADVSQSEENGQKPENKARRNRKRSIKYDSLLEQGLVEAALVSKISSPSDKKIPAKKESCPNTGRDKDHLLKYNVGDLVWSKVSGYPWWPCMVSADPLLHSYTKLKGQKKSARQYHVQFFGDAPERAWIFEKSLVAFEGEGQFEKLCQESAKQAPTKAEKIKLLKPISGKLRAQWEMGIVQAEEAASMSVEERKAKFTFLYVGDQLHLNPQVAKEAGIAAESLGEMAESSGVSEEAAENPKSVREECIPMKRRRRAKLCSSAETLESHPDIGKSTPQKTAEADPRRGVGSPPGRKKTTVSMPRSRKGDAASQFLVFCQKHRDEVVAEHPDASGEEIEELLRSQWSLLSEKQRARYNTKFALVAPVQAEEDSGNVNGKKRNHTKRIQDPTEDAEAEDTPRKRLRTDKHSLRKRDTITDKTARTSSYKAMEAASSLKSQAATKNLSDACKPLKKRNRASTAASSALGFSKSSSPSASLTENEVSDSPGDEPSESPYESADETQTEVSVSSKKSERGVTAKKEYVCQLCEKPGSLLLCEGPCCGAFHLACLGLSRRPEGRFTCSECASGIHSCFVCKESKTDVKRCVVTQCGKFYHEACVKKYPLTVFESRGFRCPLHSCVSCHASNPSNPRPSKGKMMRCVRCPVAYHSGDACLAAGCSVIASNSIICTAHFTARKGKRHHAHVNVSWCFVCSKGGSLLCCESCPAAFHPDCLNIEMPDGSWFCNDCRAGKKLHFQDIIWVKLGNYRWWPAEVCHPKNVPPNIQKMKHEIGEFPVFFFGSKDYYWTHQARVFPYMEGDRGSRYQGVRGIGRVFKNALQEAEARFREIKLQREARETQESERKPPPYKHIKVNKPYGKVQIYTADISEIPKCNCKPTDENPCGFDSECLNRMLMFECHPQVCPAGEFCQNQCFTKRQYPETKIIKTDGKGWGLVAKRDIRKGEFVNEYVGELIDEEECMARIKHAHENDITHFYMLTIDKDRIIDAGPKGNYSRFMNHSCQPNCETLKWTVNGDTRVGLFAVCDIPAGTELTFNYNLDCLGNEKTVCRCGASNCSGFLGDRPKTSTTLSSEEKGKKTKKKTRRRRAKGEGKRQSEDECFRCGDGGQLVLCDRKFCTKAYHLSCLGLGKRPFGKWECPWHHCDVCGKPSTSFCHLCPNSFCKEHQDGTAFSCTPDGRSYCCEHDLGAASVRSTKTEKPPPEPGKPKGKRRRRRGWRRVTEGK
The experiment in a line: Binding affinity to NSD2 PWWP1 domain (unknown origin) assessed as dissociation constant by surface plasmon resonance analysis. The procedure, abridged: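 SPR in single-cycle kinetics, HBS-EP buffer (20 mM HEPES pH 7.4, 150 mM NaCl, 3 mM EDTA, 0.05% Tween-20) with 5% DMSO. Ten concentrations from 200 μM top, twofold dilutions. Contact time 60 s, dissociation 120 s, flow 75 μL/min; Kd derived.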
(Surface plasmon resonance follows binding to a sensor surface in real time, without labels.)

Assay [3] addresses T3, Zinc finger CW-type PWWP domain protein 1 (Homo sapiens) (UniProt Q9H0M4).
T3 sequence (whole entry): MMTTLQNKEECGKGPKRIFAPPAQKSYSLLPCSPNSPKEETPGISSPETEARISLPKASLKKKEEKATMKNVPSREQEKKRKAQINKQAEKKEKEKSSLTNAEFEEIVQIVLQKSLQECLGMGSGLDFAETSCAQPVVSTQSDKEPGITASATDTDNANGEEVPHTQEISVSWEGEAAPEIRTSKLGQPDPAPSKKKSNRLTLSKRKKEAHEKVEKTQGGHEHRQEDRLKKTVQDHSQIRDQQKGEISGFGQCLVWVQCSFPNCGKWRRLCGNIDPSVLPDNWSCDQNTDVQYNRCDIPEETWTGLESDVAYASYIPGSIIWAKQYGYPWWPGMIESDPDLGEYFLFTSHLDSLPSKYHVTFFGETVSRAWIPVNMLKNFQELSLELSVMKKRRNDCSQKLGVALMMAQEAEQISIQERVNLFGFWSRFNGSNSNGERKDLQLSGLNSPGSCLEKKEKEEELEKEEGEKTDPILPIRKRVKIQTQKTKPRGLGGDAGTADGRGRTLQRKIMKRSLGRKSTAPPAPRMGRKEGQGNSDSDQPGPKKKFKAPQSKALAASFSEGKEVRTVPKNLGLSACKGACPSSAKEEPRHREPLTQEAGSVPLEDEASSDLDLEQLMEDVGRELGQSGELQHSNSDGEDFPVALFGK
The experiment in a line: Binding affinity to ZCWPW1 PWWP1 domain (unknown origin) assessed as aggregation temperature at 400 uM by heating at 25 to 85 degC by differential static light scattering method.

pKd: −log10 of the molar value. The source made the active and inactive calls. The calls are words filed in the database; no cut-off is given here.

In general, pKd refers to the negative decadic logarithm of the Kd, by convention in mol/L. Take `N#Cc1ccc(C(C(N)=O)N2CCC2c2ccc(Cl)cc2)cc1` (stereo not drawn): the outcome in assay [1] and in assay [3] was inactive. Moreover, in assay [2], the pKd is 4.39.

The values above are taken from ChEMBL document CHEMBL4732170, “Discovery of Small-Molecule Antagonists of the PWWP Domain of NSD2” (J Med Chem, 2021).
